# Laboratory results: ChEMBL document CHEMBL1833841, “Synthesis and biological evaluation of a novel class of isatin analogs as dual inhibitors of tubulin polymerization and Akt pathway” (Bioorg Med Chem, 2011)
# pIC50: −log10 of the molar value. Where a name gives a salt, the structure may show the parent alone. The source made the active and inactive calls. No cut-off for these calls is given here.
# Assays:
# Bos taurus = species on record: Bos taurus; experiment: Inhibition of bovine brain tubulin polymerization at 10 uM after 1 hrs by fluorescence assay
# How it was run: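 Compound at 10 µM final, DMSO as control. Fluorescence (ex 360, em 440 nm) read every 10 s for 1 h at 37°C, duplicate wells.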
# MCF7 = experiment: Cytotoxicity against human MCF7 cells after 48 hrs by MTS assay; format: functional, cell-based; details: MCF7, 48 h
# How it was run: (§1)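 A549, MCF-7 and UACC903 cells grown in DMEM with 10% FBS at 37°C, 5% CO2. 5×10^3 cells/well were left to adhere 24 h, then treated 48 h with compound (DMSO stock diluted in DMEM, 0.5–50 µM). MTS read at 490 nm and normalized to control. Dose-response fitted as sigmoidal, variable slope. Triplicates from at least two independent experiments.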
# HT-29 [1] = experiment: Induction of apoptosis in human HT-29 cells assessed as early apoptotic cells at 2.5 uM after 24 hrs by PE annexin V and 7-Aminoactinomycin D staining-based flow cytometry (reference value: 1.37%); format: functional
# How it was run: (§2)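 HT29 cells were treated with 1.25–5.0 µM compound or DMSO for 24 h at 37°C, harvested by low-speed centrifugation and washed twice in cold PBS. They were resuspended in binding buffer at 1×10^6 cells/ml, stained with PE annexin V and 7-AAD for 15 min at RT in the dark, and quantified by flow cytometry.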
# HT-29 [2] = experiment: Induction of apoptosis in human HT-29 cells after 24 hrs by PE annexin V and 7-Aminoactinomycin D staining-based flow cytometry; format: functional, cell-based; how it was run: as §2
# HT-29 [3] = experiment: Induction of apoptosis in human HT-29 cells assessed as dead cells at 2.5 uM after 24 hrs by PE annexin V and 7-Aminoactinomycin D staining-based flow cytometry (reference value: 1.33%); format: functional
# How it was run: (§3)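 HT29 cells (RPMI, 10% FBS) treated with 1.25, 2.5 or 5 μM, or DMSO control, for 24 h at 37 °C. Cells then harvested, washed twice in cold PBS and resuspended at 1×10^6 cells/ml in binding buffer. Stained with PE annexin V and 7-AAD for 15 min at RT in the dark, then analysed by flow cytometry. 7-AAD-positive cells counted as dead.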
# HT-29 [4] = experiment: Induction of apoptosis in human HT-29 cells assessed as late apoptosis or necrotic cells at 5 uM after 24 hrs by PE annexin V and 7-Aminoactinomycin D staining-based flow cytometry (reference value: 4.1%); format: functional; how it was run: as §2
# HT-29 [5] = experiment: Induction of apoptosis in human HT-29 cells assessed as viable cells at 1.25 uM after 24 hrs by PE annexin V and 7-Aminoactinomycin D staining-based flow cytometry (reference value: 93.2%); format: functional; details: HT-29, 24 h, read-out: Activity; how it was run: as §2
# HT-29 [6] = experiment: Induction of apoptosis in human HT-29 cells assessed as late apoptosis or necrotic cells at 1.25 uM after 24 hrs by PE annexin V and 7-Aminoactinomycin D staining-based flow cytometry (reference value: 4.1%); format: functional; how it was run: as §2
# HT-29 [7] = experiment: Induction of apoptosis in human HT-29 cells assessed as viable cells at 5 uM after 24 hrs by PE annexin V and 7-Aminoactinomycin D staining-based flow cytometry (reference value: 93.2%); format: functional; details: HT-29, 24 h, read-out: Activity; how it was run: as §2
# HT-29 [8] = experiment: Induction of apoptosis in human HT-29 cells assessed as early apoptotic cells at 1.25 uM after 24 hrs by PE annexin V and 7-Aminoactinomycin D staining-based flow cytometry (reference value: 1.37%); format: functional; how it was run: as §2
# HT-29 [9] = experiment: Induction of apoptosis in human HT-29 cells at 2.5 uM after 24 hrs by PE annexin V and 7-Aminoactinomycin D staining-based flow cytometry; format: functional; how it was run: as §3
# HT-29 [10] = experiment: Cytotoxicity against human HT-29 cells after 48 hrs by MTS assay; format: functional, cell-based; details: HT-29, 48 h
# How it was run: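 HT29 cells maintained in RPMI with 10% FBS. 5×10^3 cells/well were left to adhere 24 h, then exposed 48 h to compound (DMSO stock diluted in DMEM, 0.5–50 µM). MTS absorbance at 490 nm normalized to control. IC50 from sigmoidal variable-slope fit. Triplicates, at least two independent experiments.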
# HT-29 [11] = experiment: Induction of apoptosis in human HT-29 cells assessed as increase in caspase 3/7 activation after 24 hrs by fluorescence spectrophotometry relative to control; format: functional; design: concentration or dose not given beside the values
# How it was run: (§4)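 HT29 cells seeded at 1×10^4/well and grown 24 h, then treated 24 h with 1.25–5 µM compound or DMSO. Equal volume of Apo-ONE caspase-3/7 reagent added, shaken 30 s, incubated 2 h at RT. Cleaved-substrate fluorescence read at ex 498/em 521 nm, expressed relative to DMSO cells. Means ± SD, triplicate, one representative experiment.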
# HT-29 [12] = experiment: Induction of apoptosis in human HT-29 cells assessed as late apoptosis or necrotic cells at 2.5 uM after 24 hrs by PE annexin V and 7-Aminoactinomycin D staining-based flow cytometry (reference value: 4.1%); format: functional; how it was run: as §2
# HT-29 [13] = experiment: Induction of apoptosis in human HT-29 cells assessed as increase in caspase 3/7 activation after 24 hrs by fluorescence spectrophotometry; format: functional, cell-based; how it was run: as §4
# HT-29 [14] = experiment: Induction of apoptosis in human HT-29 cells at 1.25 uM after 24 hrs by PE annexin V and 7-Aminoactinomycin D staining-based flow cytometry; format: functional; how it was run: as §3
# HT-29 [15] = experiment: Induction of apoptosis in human HT-29 cells at 5 uM after 24 hrs by PE annexin V and 7-Aminoactinomycin D staining-based flow cytometry (reference value: 6.8%); format: functional; how it was run: as §3
# HT-29 [16] = experiment: Inhibition of AKT expression in human HT-29 cells assessed as total AKT level at 1 uM after 24 hrs by Western blotting; format: functional, cell-based
# How it was run: (§5)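 HT29 cells treated 24 h with 1 or 2 µM compound or no drug. Lysed in HEPES/NaCl/EDTA/NP40 buffer with phosphatase and protease inhibitors. Protein equalized by Bradford, run on 10% gels, semi-dry transfer to nitrocellulose, blocked in 5% milk. Pan-Akt or phospho-Akt rabbit polyclonal primaries overnight at 4°C, HRP secondaries, chemiluminescence. β-actin loading control.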
# HT-29 [17] = experiment: Inhibition of AKT expression in human HT-29 cells assessed as total AKT level at 2 uM after 24 hrs by Western blotting; format: functional, cell-based; how it was run: as §5
# UACC-903 = experiment: Cytotoxicity against human UACC903 cells after 48 hrs by MTS assay; format: functional, cell-based; details: UACC-903, 48 h; how it was run: as §1
# HT-29 [18] = experiment: Induction of apoptosis in human HT-29 cells assessed as dead cells at 1.25 uM after 24 hrs by PE annexin V and 7-Aminoactinomycin D staining-based flow cytometry (reference value: 1.33%); format: functional; how it was run: as §3
# HT-29 [19] = experiment: Induction of apoptosis in human HT-29 cells assessed as early apoptotic cells at 5 uM after 24 hrs by PE annexin V and 7-Aminoactinomycin D staining-based flow cytometry (reference value: 1.37%); format: functional; how it was run: as §2
# A549 = experiment: Cytotoxicity against human A549 cells after 48 hrs by MTS assay; format: functional, cell-based; details: A549, 48 h; how it was run: as §1
# [20] = molecular target: RAC-alpha serine/threonine-protein kinase (Homo sapiens) (UniProt P31749); experiment: Inhibition of AKT phosphorylation in human HT-29 cells assessed as p-AKT level at 1 uM after 24 hrs by Western blotting; format: cell-based; how it was run: as §5
# RAC-alpha serine/threonine-protein kinase (Homo sapiens), sequence (P31749 whole entry): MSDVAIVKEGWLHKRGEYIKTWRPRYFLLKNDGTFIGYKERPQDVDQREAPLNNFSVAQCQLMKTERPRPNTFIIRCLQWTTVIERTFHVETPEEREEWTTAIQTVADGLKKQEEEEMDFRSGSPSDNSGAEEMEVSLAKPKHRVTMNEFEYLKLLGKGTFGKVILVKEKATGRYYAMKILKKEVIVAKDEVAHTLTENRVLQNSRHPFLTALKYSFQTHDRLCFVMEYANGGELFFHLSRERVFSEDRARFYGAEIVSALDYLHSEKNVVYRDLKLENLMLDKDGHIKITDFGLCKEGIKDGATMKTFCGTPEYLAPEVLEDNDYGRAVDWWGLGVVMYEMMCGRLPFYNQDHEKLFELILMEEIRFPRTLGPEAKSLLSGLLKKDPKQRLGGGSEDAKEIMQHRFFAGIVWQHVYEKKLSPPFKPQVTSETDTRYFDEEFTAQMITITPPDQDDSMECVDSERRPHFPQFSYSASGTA
# HT-29 [21] = experiment: Induction of apoptosis in human HT-29 cells assessed as dead cells at 5 uM after 24 hrs by PE annexin V and 7-Aminoactinomycin D staining-based flow cytometry (reference value: 1.33%); format: functional; how it was run: as §3
# HT-29 [22] = experiment: Induction of apoptosis in human HT-29 cells assessed as viable cells at 2.5 uM after 24 hrs by PE annexin V and 7-Aminoactinomycin D staining-based flow cytometry (reference value: 93.2%); format: functional; details: HT-29, 24 h, read-out: Activity; how it was run: as §2
# HT-29 [23] = experiment: Induction of apoptosis in human HT-29 cells assessed as DNA fragmentation at 5 uM after 48 hrs by TUNEL assay; format: functional, cell-based
# How it was run: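 1×10^5 HT29 cells/well grown 24 h in 10% serum medium, then exposed to 5 µM compound. Fragmented DNA stained with ApopTag Red in situ kit, Hoechst nuclear counterstain. Red TUNEL-positive versus blue total nuclei scored by fluorescence microscopy.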
# MEF = experiment: Cytotoxicity against mouse MEF cells after 48 hrs by MTS assay; format: cell-based
# How it was run: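 Mouse embryonic fibroblasts exposed to compound for 48 h; viability then read by MTS colorimetric assay. IC50 derived from the viability data.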
# [24] = molecular target: RAC-alpha serine/threonine-protein kinase (Homo sapiens) (UniProt P31749); experiment: Inhibition of AKT phosphorylation in human HT-29 cells assessed as p-AKT level at 2 uM after 24 hrs by Western blotting; format: cell-based; how it was run: as §5
SMILES,inhibition (Bos taurus),pIC50 (MCF7),Activity (HT-29 [1]) [%],Activity (HT-29 [2]),Activity (HT-29 [3]) [%],Activity (HT-29 [4]) [%],viability at 1.25 µM (HT-29 [5]) [%],Activity (HT-29 [6]) [%],viability at 5 µM (HT-29 [7]) [%],Activity (HT-29 [8]) [%],Activity (HT-29 [9]) [%],pIC50 (HT-29 [10]),fold change (FC) (HT-29 [11]),Activity (HT-29 [12]) [%],Activity (HT-29 [13]),Activity (HT-29 [14]) [%],Activity (HT-29 [15]) [%],inhibition (HT-29 [16]),pIC50 (UACC-903),pIC50 (A549),other results
CC(=O)O[C@H]1C(=O)[C@@]2(C)[C@H]([C@H](OC(=O)c3ccccc3)[C@]3(O)C[C@H](OC(=O)[C@H](O)[C@@H](NC(=O)c4ccccc4)c4ccccc4)C(C)=C1C3(C)C)[C@]1(OC(C)=O)CO[C@@H]1C[C@@H]2O,inactive,–,–,–,–,–,–,–,–,–,–,–,–,–,–,–,–,–,–,–,–
O=C1C(=O)N(Cc2ccc(CN=C=S)cc2)c2c(Br)cc(Br)cc21,77%,4.92,6.78,Dose-dependent effect,6.56,47.5,83.6,8.59,38.8,3.5,36.64,5.96,16,23.3,Dose-dependent effect,16.38,61.23,Active,5.51,5.42,inhibition (HT-29 [17]): Active; Activity (HT-29 [18]): 4.29%; Activity (HT-29 [19]): 2.93%; inhibition [20]: inactive; Activity (HT-29 [21]): 10.8%; viability at 2.5 µM (HT-29 [22]): 63.4%
N#CSCc1ccc(CN2C(=O)C(=O)c3cc(Br)cc(Br)c32)cc1,71%,4.61,10.6,Dose-dependent effect,7.76,52.9,88.5,4.46,33.1,4.42,39.46,5.94,16,21.1,Dose-dependent effect,11.47,66.98,Active,5.65,5.60,Activity (HT-29 [23]): Active; inhibition (HT-29 [17]): Active; Activity (HT-29 [18]): 2.59%; Activity (HT-29 [19]): 2.68%; pIC50 (MEF): < 4.70; inhibition [20]: inactive; Activity (HT-29 [21]): 11.4%; viability at 2.5 µM (HT-29 [22]): 60.6%
N#CSCCCCN1C(=O)C(=O)c2cc(Br)cc(Br)c21,–,4.66,–,–,–,–,–,–,–,–,–,5.62,–,–,–,–,–,–,5.69,5.26,–
O=C1C(=O)N(CCCCCl)c2c(Br)cc(Br)cc21,–,4.83,–,–,–,–,–,–,–,–,–,5.60,–,–,–,–,–,–,5.43,5.42,–
O=C1C(=O)N(CCCN=C=S)c2c(Br)cc(Br)cc21,62%,5.05,6.93,Dose-dependent effect,2.9,48.5,91.5,3.79,38.5,2.83,21.23,5.81,16,11.4,Dose-dependent effect,8.54,61.5,inactive,5.36,5.67,Activity (HT-29 [23]): Active; inhibition [24]: Active; inhibition (HT-29 [17]): Active; Activity (HT-29 [18]): 1.92%; Activity (HT-29 [19]): 4.78%; pIC50 (MEF): < 4.70; inhibition [20]: inactive; Activity (HT-29 [21]): 8.22%; viability at 2.5 µM (HT-29 [22]): 78.8%
CC[C@]1(O)C[C@@H]2CN(CCc3c([nH]c4ccccc34)[C@@](C(=O)OC)(c3cc4c(cc3OC)N(C)[C@H]3[C@@](O)(C(=O)OC)[C@H](OC(C)=O)[C@]5(CC)C=CCN6CC[C@]43[C@@H]65)C2)C1 [VINBLASTINE SULFATE],66%,–,–,–,–,–,–,–,–,–,–,6.26,–,–,–,–,–,–,5.78,–,–
